Source: ChEMBL document CHEMBL1681732, “Synthesis and SAR of sulfoxide substituted carboxyquinolines as NK3 receptor antagonists” (Bioorg Med Chem Lett, 2011)
≈ marks a conversion by molar mass, not a printed value.

Experiments:
[1] = test system: MDR1; assay: (§1) Efflux ratio of permeability in MDCK cells expressing human MDR1; assay type: ADME, cell-based, Canis lupus familiaris; conditions: dog, MDCK-MDR1
Method in brief: (§2)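 Permeability measured in MDCK cells expressing human MDR1. Papp is expressed in 10^-6 cm/s and reported together with the efflux ratio.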

[2] = Equilibrium solubility of the compound; assay type: physicochemical
[3] = Intrinsic clearance in human liver microsomes assessed per mg of protein; assay type: ADME, Microsome
[4] = test system: MDR1; assay: (§3) Apparent permeability across MDCK cells expressing human MDR1; assay type: ADME, cell-based, Canis lupus familiaris; conditions: dog, MDCK-MDR1; method in brief: as §2
[5] = molecular target: T1, Neuromedin-K receptor (Homo sapiens, UniProt P29371); assay: Antagonist activity at human NK3 receptor expressed in CHO cells assessed as inhibition of senktide-induced calcium flux by FLIPR assay; assay type: functional, cell-based
T1 sequence (P29371 whole entry): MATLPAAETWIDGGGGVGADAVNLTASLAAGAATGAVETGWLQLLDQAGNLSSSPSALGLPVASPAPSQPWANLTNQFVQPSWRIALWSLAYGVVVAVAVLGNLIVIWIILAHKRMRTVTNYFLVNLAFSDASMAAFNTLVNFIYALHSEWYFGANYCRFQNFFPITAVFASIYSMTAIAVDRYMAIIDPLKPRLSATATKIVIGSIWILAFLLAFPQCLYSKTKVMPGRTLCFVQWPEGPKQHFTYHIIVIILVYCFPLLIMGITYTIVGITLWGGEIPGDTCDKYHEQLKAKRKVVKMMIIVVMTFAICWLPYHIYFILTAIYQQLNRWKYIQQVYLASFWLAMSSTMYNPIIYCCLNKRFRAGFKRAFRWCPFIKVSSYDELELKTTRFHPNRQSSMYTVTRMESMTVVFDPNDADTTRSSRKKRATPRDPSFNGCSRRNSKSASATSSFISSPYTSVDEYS
Method in brief: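 FLIPR functional assay in CHO cells stably expressing human recombinant NK3 receptor. EC50 given as mean ± SEM (n ≥ 2), or as a single value where n = 1. Tested as 1:1 diastereomer mixtures unless marked as a single isomer.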

[6] = molecular target: Voltage-gated inwardly rectifying potassium channel KCNH2 (Homo sapiens, UniProt Q12809); assay: Inhibition of human ERG
[7] = test system: Gerbillinae; assay: Reversal of senktide-induced locomotor activity in ip dosed gerbil; assay type: functional
[8] = Half life in rat; assay type: ADME, organism-based; conditions: in vivo
[9] = Oral bioavailability in rat; assay type: ADME, organism-based; conditions: in vivo
[10] = Clearance in rat plasma; assay type: ADME, organism-based
[11] = Lipophilicity, log D of the compound; assay type: physicochemical; conditions: octanol/water
[12] = Ratio of drug level in brain to plasma in rat at 3 umol/kg, iv after 1 hr; assay type: ADME, organism-based; conditions: brain and plasma, read-out: BPR
Method in brief: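 Rat dosed iv at 3 µmol/kg. Total brain and plasma levels taken 1 h post dose, and their ratio reported.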

[13] = Selectivity ratio of EC50 for human NK3 receptor to EC50 for NK2 receptor
[14] = Selectivity ratio of EC50 for human NK3 receptor to EC50 for NK1 receptor
[15] = Oral bioavailability in dog; assay type: ADME, organism-based, Canis lupus familiaris; conditions: in vivo
[16] = Plasma clearance in dog; assay type: ADME, organism-based, Canis lupus familiaris
[17] = Half life in dog; assay type: ADME, organism-based, Canis lupus familiaris; conditions: in vivo
[18] = test system: MDCK; assay: as §1; assay type: ADME, cell-based, Canis lupus familiaris; conditions: dog, mdck; method in brief: as §2
[19] = test system: MDCK; assay: as §3; assay type: ADME, cell-based, Canis lupus familiaris; conditions: dog, mdck; method in brief: as §2

Chain of Voltage-gated inwardly rectifying potassium channel KCNH2 (Q12809 whole entry): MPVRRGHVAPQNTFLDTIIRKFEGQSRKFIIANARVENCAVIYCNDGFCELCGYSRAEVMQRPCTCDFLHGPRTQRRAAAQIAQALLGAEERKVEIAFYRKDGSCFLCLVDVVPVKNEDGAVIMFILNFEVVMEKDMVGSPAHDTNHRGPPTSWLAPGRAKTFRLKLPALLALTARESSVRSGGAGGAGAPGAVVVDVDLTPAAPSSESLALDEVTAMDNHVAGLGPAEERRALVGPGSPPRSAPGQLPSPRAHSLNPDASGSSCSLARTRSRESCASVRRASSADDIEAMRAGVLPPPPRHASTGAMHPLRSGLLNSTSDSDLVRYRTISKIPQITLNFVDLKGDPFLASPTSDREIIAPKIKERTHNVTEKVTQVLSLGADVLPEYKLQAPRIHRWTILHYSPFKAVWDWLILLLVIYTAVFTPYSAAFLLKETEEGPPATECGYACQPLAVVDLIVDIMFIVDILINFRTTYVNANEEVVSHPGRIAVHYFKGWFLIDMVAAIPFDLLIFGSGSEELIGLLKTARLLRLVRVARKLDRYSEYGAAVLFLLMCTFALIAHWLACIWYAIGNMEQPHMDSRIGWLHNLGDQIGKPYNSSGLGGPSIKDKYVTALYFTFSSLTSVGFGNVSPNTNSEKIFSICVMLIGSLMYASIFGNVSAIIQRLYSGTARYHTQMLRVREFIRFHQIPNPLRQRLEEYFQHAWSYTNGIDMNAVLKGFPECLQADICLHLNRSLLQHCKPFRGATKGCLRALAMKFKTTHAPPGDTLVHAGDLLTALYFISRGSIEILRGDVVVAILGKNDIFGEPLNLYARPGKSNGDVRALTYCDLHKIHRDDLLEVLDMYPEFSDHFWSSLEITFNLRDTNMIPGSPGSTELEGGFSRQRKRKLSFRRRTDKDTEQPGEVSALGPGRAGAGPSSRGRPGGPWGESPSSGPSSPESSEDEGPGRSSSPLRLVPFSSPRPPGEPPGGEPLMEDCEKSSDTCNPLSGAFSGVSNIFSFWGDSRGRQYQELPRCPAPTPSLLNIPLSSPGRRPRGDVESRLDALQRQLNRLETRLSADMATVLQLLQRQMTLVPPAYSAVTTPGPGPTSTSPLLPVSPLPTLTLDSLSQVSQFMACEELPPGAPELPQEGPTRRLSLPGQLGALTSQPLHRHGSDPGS

SMILES	solubility thermodynamic [2]	EC50 [5]	also measured
CC[C@H](NC(=O)c1c([S@+](C)[O-])c(-c2ccccc2)nc2ccccc12)c1ccccc1	270 µM (≈ 116 µg/mL)	0.0037 µM	efflux ratio [1]: 1.3; microsomal CLint [3]: 23 µL/min/mg; Papp [4]: 280 nm/s; INH [6]: > 33 µM; Activity [7]: Dose-dependent effect; ED50 [7]: 0.75 µmol/kg; half-life [8]: 3 h; bioavailability [9]: 60%; clearance [10]: 3.6 L/h/kg; logD [11]: 3; Kp at 1 h [12]: 0.4; Ratio EC50 [13]: 1860; Ratio EC50 [14]: > 2700
CC[C@H](NC(=O)c1c(C[S@@+](C)[O-])c(-c2ccccc2)nc2ccccc12)c1ccccc1	8 µM (≈ 3.54 µg/mL)	0.0018 µM	efflux ratio [1]: 2.6; microsomal CLint [3]: 5.2 µL/min/mg; Papp [4]: 100 nm/s; INH [6]: > 33 µM; ED50 [7]: 22 µmol/kg; logD [11]: 3.5
CC[C@H](NC(=O)c1c(C[S@+](C)[O-])c(-c2ccccc2)nc2ccccc12)c1ccccc1	53 µM (≈ 23.5 µg/mL)	0.0053 µM	efflux ratio [1]: 3.7; microsomal CLint [3]: 8.4 µL/min/mg; Papp [4]: 99 nm/s; INH [6]: > 33 µM; ED50 [7]: 2 µmol/kg; bioavailability [15]: 89%; logD [11]: 3.5; Ratio EC50 [13]: 170; clearance [16]: 0.138 L/h/kg; half-life [17]: 6.7 h; Ratio EC50 [14]: > 660
CC[C@H](NC(=O)c1c(SC)c(-c2ccccc2)nc2ccccc12)c1ccccc1 (mixture of isomers)	< 1 µM	0.036 µM	
CC[C@H](NC(=O)c1c([S+](C)[O-])c(-c2ccccc2)nc2ccccc12)c1ccccc1 (mixture of isomers)		0.0049 µM	efflux ratio [1]: 2.7; solubility [2]: 230 µM; Papp [4]: 94 nm/s
CC[C@H](NC(=O)c1c(S(C)(=O)=O)c(-c2ccccc2)nc2ccccc12)c1ccccc1 (mixture of isomers)	36 µM	0.014 µM	efflux ratio [1]: 2.6; Papp [4]: 110 nm/s
CC[C@H](NC(=O)c1c(CSC)c(-c2ccccc2)nc2ccccc12)c1ccccc1 (mixture of isomers)	2 µM	0.035 µM	efflux ratio [1]: 1.1; Papp [4]: 59 nm/s
CC[C@H](NC(=O)c1c(CS(C)(=O)=O)c(-c2ccccc2)nc2ccccc12)c1ccccc1 (mixture of isomers)	4 µM	0.0025 µM	efflux ratio [1]: 3.1; Papp [4]: 110 nm/s
CC[C@H](NC(=O)c1c(CC[S+](C)[O-])c(-c2ccccc2)nc2ccccc12)c1ccccc1 (mixture of isomers)	360 µM	0.0033 µM	efflux ratio [1]: 21; Papp [4]: 10 nm/s
CC[C@H](NC(=O)c1c([S+](C)[O-])c(-c2ccccc2F)nc2ccccc12)c1ccccc1 (mixture of isomers)	53 µM	0.081 µM	
CC[C@H](NC(=O)c1c([S+](C)[O-])c(-c2cccc(F)c2)nc2ccccc12)c1ccccc1 (mixture of isomers)	100 µM	0.018 µM	
CC[C@H](NC(=O)c1c([S+](C)[O-])c(-c2ccc(F)cc2)nc2ccccc12)c1ccccc1 (mixture of isomers)	88 µM	0.048 µM	
CC[C@H](NC(=O)c1c([S+](C)[O-])c(-c2cccs2)nc2ccccc12)c1ccccc1 (mixture of isomers)	47 µM	0.0017 µM	microsomal CLint [3]: 220 µL/min/mg
CC[C@H](NC(=O)c1c([S+](C)[O-])c(-c2ccsc2)nc2ccccc12)c1ccccc1 (mixture of isomers)		0.0018 µM	microsomal CLint [3]: 190 µL/min/mg
CC[C@H](NC(=O)c1c([S+](C)[O-])c(-c2ccccn2)nc2ccccc12)c1ccccc1 (mixture of isomers)	360 µM	1.12 µM	
CC[C@H](NC(=O)c1c([S+](C)[O-])c(-c2cscn2)nc2ccccc12)c1ccccc1 (mixture of isomers)	41 µM	0.11 µM	
CC[C@H](NC(=O)c1c([S+](C)[O-])c(-c2cncs2)nc2ccccc12)c1ccccc1 (mixture of isomers)	390 µM	0.22 µM	
CC[C@H](NC(=O)c1c([S+](C)[O-])c(-c2cc[nH]n2)nc2ccccc12)c1ccccc1 (mixture of isomers)	420 µM	2.5 µM	
CC[C@H](NC(=O)c1c([S+]([O-])CC)c(-c2ccccc2)nc2ccccc12)c1ccccc1 (mixture of isomers)	170 µM	0.0069 µM	
CC[C@H](NC(=O)c1c([S+]([O-])C(C)C)c(-c2ccccc2)nc2ccccc12)c1ccccc1 (mixture of isomers)	83 µM	0.016 µM	

SMILES	solubility thermodynamic [2]	EC50 [5]	also measured
CC[C@H](NC(=O)c1c([S+]([O-])CC(=O)N(C)C)c(-c2ccccc2)nc2ccccc12)c1ccccc1 (mixture of isomers)	52 µM	0.012 µM	
CC[C@H](NC(=O)c1c([S+](C)[O-])c(-c2ccccc2)nc2c(F)cccc12)c1ccccc1 (mixture of isomers)	160 µM	0.0082 µM	
CC[C@H](NC(=O)c1c([S+](C)[O-])c(-c2ccccc2)nc2c(C)cccc12)c1ccccc1 (mixture of isomers)	16 µM	1.9 µM	
CC[C@H](NC(=O)c1c([S+](C)[O-])c(-c2ccccc2)nc2cc(F)ccc12)c1ccccc1 (mixture of isomers)	58 µM	0.013 µM	
CC[C@H](NC(=O)c1c([S+](C)[O-])c(-c2ccccc2)nc2cc(Cl)ccc12)c1ccccc1 (mixture of isomers)	34 µM	0.0077 µM	
CCOc1ccc2c(C(=O)N[C@@H](CC)c3ccccc3)c([S+](C)[O-])c(-c3ccccc3)nc2c1 (mixture of isomers)	69 µM	0.038 µM	
CC[C@H](NC(=O)c1c([S+](C)[O-])c(-c2ccccc2)nc2cc(N(C)C)ccc12)c1ccccc1 (mixture of isomers)	44 µM	0.212 µM	
CC[C@H](NC(=O)c1c([S+](C)[O-])c(-c2ccccc2)nc2cc(Br)ccc12)c1ccccc1 (mixture of isomers)	15 µM	0.0051 µM	
CC[C@H](NC(=O)c1c([S+](C)[O-])c(-c2ccccc2)nc2cc(C)ccc12)c1ccccc1 (mixture of isomers)	160 µM	0.0036 µM	
CC[C@H](NC(=O)c1c([S+](C)[O-])c(-c2ccccc2)nc2cc(CN(C)C)ccc12)c1ccccc1 (mixture of isomers)	460 µM	0.088 µM	
C[S+]([O-])c1c(-c2ccccc2)nc2ccccc2c1C(=O)N[C@H](c1ccccc1)C1CC1 (mixture of isomers)	180 µM	0.015 µM	
C[S+]([O-])c1c(-c2ccccc2)nc2ccccc2c1C(=O)N[C@H](c1ccncc1)C1CC1 (mixture of isomers)		> 10 µM	solubility [2]: 99 µM
CC[C@H](NC(=O)c1c([S+](C)[O-])c(-c2ccccc2)nc2ccccc12)c1cccnc1 (mixture of isomers)	350 µM	0.074 µM	
CC[C@H](NC(=O)c1c([S+](C)[O-])c(-c2ccccc2)nc2ccccc12)c1ccccn1 (mixture of isomers; 35a)	420 µM	0.077 µM	
CC[C@H](NC(=O)c1c([S+](C)[O-])c(-c2ccccc2)nc2ccccc12)c1ccccn1 (mixture of isomers; 35b)		> 5.2 µM	solubility [2]: 460 µM
C[S+]([O-])c1c(-c2ccccc2)nc2ccccc2c1C(=O)NC1(c2ccccc2)CC1 (racemic)	1.3 µM (≈ 0.555 µg/mL)	0.016 µM	
C[S+]([O-])c1c(-c2ccccc2)nc2ccccc2c1C(=O)NC1(c2ccccc2)CCC1 (racemic)	4.5 µM (≈ 1.98 µg/mL)	0.038 µM	
CC[C@H](NC(=O)c1c([S+](C)[O-])c(-c2cccnc2)nc2ccccc12)c1ccccc1 (single isomer, unassigned)	470 µM (≈ 202 µg/mL)	0.69 µM	
CC[C@H](NC(=O)c1c([S+](C)[O-])c(-c2ccccc2)nc2ccccc12)c1ccccc1 (stereo in doubt; 2b)		0.24 µM	Ratio [18]: 2; solubility [2]: 44 µM (≈ 18.9 µg/mL); Papp [19]: 170 nm/s
C[S+]([O-])c1c(-c2ccccc2)nc2ccccc2c1C(=O)N[C@H](c1ccncc1)C1CC1 (stereo in doubt; 33b)		> 9.3 µM	solubility [2]: 370 µM (≈ 163 µg/mL)
